ChEMBL document CHEMBL4616716, “ONO-8430506: A Novel Autotaxin Inhibitor That Enhances the Antitumor Effect of Paclitaxel in a Breast Cancer Model” (ACS Med Chem Lett, 2020)

Tests used:
Autotaxin [1] = target: T1, Autotaxin (Homo sapiens, UniProt Q13822); assay: Inhibition of recombinant human ATX assessed as reduction in choline release using LPC(16:0) as substrate incubated for 15 hrs
How it was run: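 Recombinant human ATX with 16:0 LPC as substrate. Single-point inhibition was tested at 30 μM, and IC50 values were determined.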

[2] = Octanol/phosphate buffer partition coefficient, LogD of compound at pH 7.4 mixed for 1 hr using benchtop-rotator followed by further incubation for 1 hr by ESI-LC-MS/MS analysis; assay type: physicochemical
[3] = Protein binding in human plasma measured after 4 hrs by LC-MS/MS analysis; assay type: ADME, cell-free; settings: read-out: PPB (converted)
Autotaxin [4] = target: T1, Autotaxin; assay: Inhibition of LysoPLD activity of ATX in human plasma assessed as reduction in choline release using LPC(16:0) as substrate incubated for 15 hrs; assay type: cell-free
How it was run: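 LysoPLD activity in human plasma with 16:0 LPC as substrate; IC50 determined.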

Autotaxin [5] = target: T1, Autotaxin; assay: Selectivity index, ratio of IC50 for LysoPLD activity of ATX in human plasma to IC50 for recombinant human ATX assessed as reduction in choline release using LPC(16:0) as substrate incubated for 15 hrs
How it was run: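 Ratio of two IC50 values. One comes from LysoPLD activity in human plasma. The other comes from purified recombinant human ATX. Both assays use 16:0 LPC as substrate.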

[6] = Protein binding in rat plasma measured after 4 hrs by LC-MS/MS analysis; assay type: ADME, cell-free; settings: read-out: PPB (converted)
[7] = AUC in Sprague-Dawley rat at 0.5 mg/kg, po administered as single cassette dosing by LC-MS/MS analysis; assay type: ADME, organism-based; settings: in vivo
How it was run: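 Rat cassette dosing, 0.5 mg/kg oral; plasma AUC reported.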

[8] = Drug metabolism in human hepatocytes assessed as compound isomerization by measuring conversion ratio at 1 uM incubated for 2 hrs by LC-MS/MS analysis; assay type: ADME, cell-based, Hepatocyte; settings: read-out: Drug metabolism
How it was run: (§1)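 Hepatocytes from human, rat, dog and monkey were incubated with the trans isomer. The conversion ratio is the cis isomer concentration over the sum of cis and trans, 2 h after the start of incubation.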

[9] = Drug metabolism in monkey hepatocytes assessed as compound isomerization by measuring conversion ratio at 1 uM incubated for 2 hrs by LC-MS/MS analysis; assay type: ADME, cell-based, Macaca mulatta, Hepatocyte; settings: rhesus monkey, read-out: Drug metabolism; how it was run: as §1
[10] = Drug metabolism in rat hepatocytes assessed as compound isomerization by measuring conversion ratio at 1 uM incubated for 2 hrs by LC-MS/MS analysis; assay type: ADME, cell-based, Hepatocyte; settings: read-out: Drug metabolism; how it was run: as §1
[11] = Drug metabolism in dog hepatocytes assessed as compound isomerization by measuring conversion ratio at 1 uM incubated for 2 hrs by LC-MS/MS analysis; assay type: ADME, cell-based, Canis lupus familiaris, Hepatocyte; settings: read-out: Drug metabolism; how it was run: as §1

IC50 (Autotaxin [1]) | logD at 1 h [2] | fraction unbound at 4 h [3] | IC50 (Autotaxin [4]) | further results | Compound
5400 nM | – | – | – | – | O=C(O)CCC(=O)N1CCc2c(n(Cc3ccccc3)c3ncccc23)C1
29 nM | 1.45 | 0.004 | – | – | O=C(C[C@H]1CC[C@@H](C(=O)O)CC1)N1CCc2c(n(Cc3cccc(F)c3)c3ncccc23)C1
250 nM | – | – | – | – | O=C(O)CCCCCC(=O)N1CCc2c(n(Cc3ccccc3)c3ncccc23)C1
19 nM | 1.36 | 0.006 | 16 nM | – | O=C(C[C@H]1CC[C@@H](C(=O)O)CC1)N1CCc2c(n(Cc3ccc(F)cc3F)c3ncccc23)C1
830 nM | – | – | – | – | O=C(O)CCCC(=O)N1CCc2c(n(Cc3ccccc3)c3ncccc23)C1
17 nM | 1.07 | 0.007 | – | – | O=C(C[C@H]1CC[C@H](C(=O)O)CC1)N1CCc2c(n(Cc3cccc(F)c3)c3ncccc23)C1
17 nM | – | – | 260 nM | Ratio IC50 (Autotaxin [5]): 15 | CC(C)(CCCC(=O)N1CCc2c(n(Cc3cccc(F)c3)c3ncccc23)C1)C(=O)O
9 nM | – | 0.009 | 8.1 nM | fraction unbound at 4 h [6]: 0.043; AUC [7]: 472 ng·h/mL | O=C(CC12CCC(C(=O)O)(CC1)CC2)N1CCc2c(n(Cc3ccc(F)cc3F)c3ncccc23)C1
– | 1.15 | 0.016 | 7.3 nM | metabolised at 2 h, 1 µM [8]: 29.8%; fraction unbound at 4 h [6]: 0.021; metabolised at 2 h, 1 µM [9]: 21.4%; metabolised at 2 h, 1 µM [10]: 14.4%; metabolised at 2 h, 1 µM [11]: 9% | O=C(C[C@H]1CC[C@H](C(=O)O)CC1)N1CCc2c(n(Cc3ccc(F)cc3F)c3ncccc23)C1
